# GASC1 inh: inhibitors of GASC-1 (KDM4C) histone demethylase, primary screen, biochemical, single concentration HTS. Lysine-specific demethylase 4C (Homo sapiens), Q9H3R0. inhibition, % at 12.5 µM. GST-KDM4C 2-372, H3K9me3 peptide, LANCE TR-FRET. hit rate 0.15% among 96,000;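 active = mean replicate inhibition above about 25%, with at least 55% of replicates also reaching it, limit read from the data, passing the limit was not always enough; inconclusive = only one of those two conditions met; inactive = neither condition met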
# Target sequence (Q9H3R0 2-372 limits assumed): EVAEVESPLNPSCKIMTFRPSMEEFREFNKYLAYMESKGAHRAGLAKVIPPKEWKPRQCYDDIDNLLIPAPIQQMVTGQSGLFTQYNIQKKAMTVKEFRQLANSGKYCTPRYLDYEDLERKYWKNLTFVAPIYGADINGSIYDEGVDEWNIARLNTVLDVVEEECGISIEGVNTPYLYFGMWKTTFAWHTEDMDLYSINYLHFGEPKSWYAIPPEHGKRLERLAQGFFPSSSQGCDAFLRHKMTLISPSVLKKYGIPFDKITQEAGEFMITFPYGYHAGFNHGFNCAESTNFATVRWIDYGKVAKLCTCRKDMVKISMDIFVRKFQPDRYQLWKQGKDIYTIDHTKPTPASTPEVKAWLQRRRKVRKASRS
#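 reagent = H3K9me3 peptide substrate, Fe(II), 2-oxoglutarate | system = GST-tagged GASC-1 (JMJD2C) catalytic fragment, aa 2-372 | amount = enzyme final amount 10 nM | read-out = Fall in 671/618 emission ratio as inhibition | medium = HEPES buffer, pH 7.5, plus ascorbate | schedule = 30 min reaction, 60 min detection, RT | measured by = LANCE TR-FRET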
# Pf Dd2 inh: P. falciparum Dd2 growth inhibitors, primary screen, SYBR Green fluorescence, single dose replicates | AID 1159554, 2015 | hit rate 2.3% among 94,000 | 72 h; active compounds read low | activity change, % at 10 µM; in the data active = activity change below about -80%; inconclusive = no clear call, values can overlap the other calls
# IDH1 mut inh: inhibitors of IDH1 R132H reductase, primary screen, biochemical, plate reader, single point | Isocitrate dehydrogenase [NADP] cytoplasmic (Homo sapiens), O75874 | diaphorase/resazurin fluorescence, 60 min | inhibition, % at 10 µM | hit rate 0.18% among 70,000 | AID 624101, 2012; in the data active = inhibition above about 34%; inconclusive = no clear call, values can overlap the other calls; inactive = below about 11%;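 also: 0% = DMSO and 100% = no enzyme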
# T cruzi growth-1: T. cruzi intracellular proliferation inhibitors, primary screen, cell-based, beta-gal Tulahuen parasites, NIH3T3 host, luminescence. AID 624255, 2012. inhibition, % at 8.34 µM. hit rate 5.9% among 77,000. T. cruzi beta-gal in NIH3T3, GalScreen luminescence, 90 h;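 active = mean inhibition above about 93%, with at least 55% of replicates each passing it, limit read from the data, passing the limit was not always enough; inconclusive = only one of those two conditions holds; inactive = neither condition holds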
# T cruzi growth-2: T. cruzi intracellular proliferation inhibitors, confirmation, cell-based, NIH3T3 host, beta-gal parasite, luminescence, cherry-pick; shares compounds with T cruzi growth-1; T. cruzi beta-gal in NIH3T3, GalScreen luminescence, 90 h; inhibition, % at 8.35 µM; hit rate 72% among 5,600; AID 651739, 2012;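 active = mean replicate inhibition above about 95% and at least 55% of replicates individually reaching it, limit read from the data; inconclusive = only one of the two criteria is met; inactive = neither criterion is met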
# T cruzi growth-3: inhibitors of intracellular T. cruzi replication, confirmation, NIH3T3 host cells, beta-gal parasites, cherry-pick, set 2; shares compounds with T cruzi growth-1; T. cruzi beta-gal in NIH3T3, GalScreen luminescence, 90 h; inhibition, % at 2.09 µM; hit rate 21% among 5,600; AID 651740, 2012;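 active = mean inhibition above about 95%, with at least 55% of replicates also reaching it, limit read from the data; inconclusive = meets just one of the two conditions; inactive = meets neither condition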;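 also: plate controls were neutral control median for no effect and positive control median for full effect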
# 3T3 cytotox: cytotoxicity in mouse NIH/3T3 fibroblasts, confirmation, cytotoxicity control for T. cruzi proliferation inhibitor project, cell-based, cherry-pick, single point; shares compounds with T cruzi growth-1; NIH/3T3 viability, CellTiter-Glo ATP luminescence, 90 h; cytotoxicity (signal decrease), % at 8.35 µM; hit rate 14% among 5,600; AID 651742, 2012;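 active = mean signal decrease across replicates above about 35% based on untreated-well scatter, with enough replicates individually passing, limit read from the data; inconclusive = no rule stated though some were filed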;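 also: 0% = median of neutral control wells and 100% = median of positive control wells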
# NIH3T3 tox 2: NIH/3T3 fibroblast cytotoxicity, confirmation, cytotoxicity control, cell-based, cherry-pick, single point, set 2; inhibition, % at 24.9 µM; NIH/3T3 viability, CellTiter-Glo ATP luminescence, 90 h; hit rate 56% among 5,600; shares compounds with T cruzi growth-1;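 active = mean loss of cell viability signal at or above a set limit, and enough replicates individually reaching it; inconclusive = meets only the mean limit or only the replicate share; inactive = meets neither condition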;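 also: 0% = median of neutral control wells and 100% = median of positive control wells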
# The depositor's hits bear a star; ? = inconclusive; · = no result given. Sampled rows, rich in hits. Any-hit rate of the full collection: about 5.9%.
SMILES,GASC1 inh,Pf Dd2 inh,IDH1 mut inh,T cruzi growth-1,T cruzi growth-2,T cruzi growth-3,3T3 cytotox,NIH3T3 tox 2
O=C(CCN1C(=O)C2C3C=CC(C3)C2C1=O)Oc1cccc2cccnc12 (stereo not drawn),·,·,0,·,·,·,·,·
O=C(CSc1nc2ccccc2[nH]1)Nc1ccc(Cl)c(Br)c1,·,·,0,·,·,·,·,·
Cn1c(SCC(=O)Nc2ccc(C(N)=O)cc2)nnc1-c1ccccn1,·,·,0,·,·,·,·,·
COc1ccccc1NC(=O)N1CC[C@@H]2[C@H]1c1cc(-c3ccc(F)cc3)ccc1N(C)[C@@H]2CO,0,-13,·,112*,98*,107*,14,34*
O=C(c1cccc(F)c1)N1CCCCN2[C@H](CO)[C@H](c3ccc(-c4cccnc4)cc3)[C@@H]2C1,0,1,·,?,103*,95,-4,-17
C[C@@H]1CN([C@H](C)CO)S(=O)(=O)c2ccc(C#Cc3ccncc3)cc2O[C@H]1CN(C)C(=O)Nc1ccc2c(c1)OCO2,13,-54,·,35,·,·,·,·
CC(C)(C)c1ccc(OCC(=O)Nc2cccc(C(=O)O)c2)cc1,·,·,0,·,·,·,·,·
CC(C)CC#Cc1ccc2c(c1)O[C@H](CN(C)S(=O)(=O)c1cccc(F)c1)[C@H](C)CN([C@H](C)CO)S2(=O)=O,-1,-77,0,112*,100*,116*,19,98*
CCC(=O)N1CC[C@@H]2[C@H]1c1cc(-c3ccc(C(=O)N(C)C)cc3)ccc1N[C@@H]2CO,1,-4,·,105*,?,53,0,14
COc1ccc(NC(=O)Nc2ccc3c(c2)C(=O)N([C@@H](C)CO)C[C@H](C)[C@@H](CN(C)Cc2ccc4c(c2)OCO4)OCCCC[C@H](C)O3)cc1,0,-58,·,?,103*,78,-5,105*
COc1ccccc1C#Cc1ccc2c(c1)O[C@H](CN(C)Cc1ccncc1)[C@@H](C)CN([C@@H](C)CO)S2(=O)=O,1,-77,0,127*,93,98*,74*,104*
Cc1ccc(S(=O)(=O)N(C)C[C@H]2OCCCC[C@@H](C)Oc3ccc(NS(=O)(=O)c4ccc(Cl)cc4)cc3C(=O)N([C@H](C)CO)C[C@H]2C)cc1,0,-80*,·,108*,98*,109*,-20,-9
CN1C(=O)c2cc(NS(=O)(=O)c3ccc(Cl)cc3)ccc2OC[C@H]2O[C@@H](CC(=O)N3CCc4ccccc4C3)CC[C@@H]21,0,-27,·,113*,104*,28,21,71*
CS(=O)(=O)N(CC(=O)Nc1ccc(Br)cc1F)c1ccc(Cl)c(Cl)c1,·,·,0,·,·,·,·,·
O=c1c2c3c(sc2nc2c4ccccc4c(NCCOCCO)nn12)CCCC3,·,·,0,·,·,·,·,·
C[C@@H]1CN([C@@H](C)CO)C(=O)c2c(c3ccccc3n2C)-c2ccccc2CO[C@@H]1CN(C)S(=O)(=O)c1ccc(Cl)cc1,0,-87*,0,100*,98*,102*,3,66*
C[C@@H]1CN([C@H](C)CO)C(=O)c2cccc(NC(=O)Nc3ccccc3)c2O[C@@H]1CN(C)C(=O)Nc1ccccc1,0,-41,·,64,·,·,·,·
C[C@H](CO)N1C[C@H](C)[C@H](CN(C)S(=O)(=O)c2cccs2)Oc2ncc(-c3cccc(F)c3)cc2C1=O,-1,-43,1,63,·,·,·,·
CCCN(C)C[C@H]1OCCCC[C@@H](C)Oc2ccc(NC(=O)Cc3ccccc3)cc2C(=O)N([C@H](C)CO)C[C@H]1C,0,-44,0,92,·,·,·,·
CCN1[C@@H]2c3ccc(C4=CCCCC4)c(=O)n3C[C@@H]2[C@@H](CO)[C@@H]1C(=O)OC,3,-1,·,97*,-6,-18,-23,3
Cc1ccc(Cl)cc1NC(=O)C(C)NS(=O)(=O)c1ccc(Br)cc1 (stereo not drawn),·,·,0,·,·,·,·,·
C[C@@H]1CN([C@@H](C)CO)S(=O)(=O)c2ccc(-c3ccc(F)cc3)cc2O[C@@H]1CN(C)C(=O)Nc1ccc(F)cc1,2,-24,·,123*,111*,63,24,62*
Cc1ccc(S(=O)(=O)Nc2ccc3c(c2)C(=O)N([C@H](C)CO)C[C@H](C)[C@@H](CN(C)S(=O)(=O)c2ccc(C)cc2)OCCCC[C@H](C)O3)cc1,0,-67,·,98*,97*,54,75*,59*
COC(=O)CCCCCCC(=O)N/N=C/c1coc2ccccc2c1=O,·,·,0,·,·,·,·,·
Cc1cc(NS(=O)(=O)c2ccc(NS(=O)(=O)c3cccs3)cc2)nc(C)n1,·,·,0,·,·,·,·,·
COc1ccc(N(C(C)C(=O)N2CCOCC2)S(C)(=O)=O)cc1 (stereo not drawn),·,·,-1,·,·,·,·,·
COc1ccc(I)cc1C(Nc1cc(C)ccn1)c1ccc2cccnc2c1O (stereo not drawn),·,·,0,·,·,·,·,·
O=C(Nc1ccc(C(F)(F)F)cc1)Nc1ccc2c(c1)[C@@H]1C[C@H](CC(=O)N3CCc4ccccc4C3)O[C@H](CO)[C@@H]1O2,1,-56,0,119*,92,122*,8,-9
C[C@H](CO)N1C[C@H](C)[C@H](CN(C)CC2CC2)OCCCC[C@H](C)Oc2ccc(NC(=O)Nc3ccccc3)cc2C1=O,10,-77,-2,98*,104*,63,16,17
Cc1sc2ncnc(SCC(=O)c3ccc(Cl)cc3)c2c1C,·,·,0,·,·,·,·,·

# Source: PubChem
